Source: PubChem (Sanford-Burnham Center for Chemical Genomics)
bIAP inhibitor: blocks bovine intestinal alkaline phosphatase activity; purified bovine IAP, CDP-star luminescence, 30 min; inhibition, % at 20 µM; 190,000 tested, under 10 active; AID 1019;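 active = over 50% inhibition of intestinal alkaline phosphatase at 20 µM in the single-dose screen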
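System: Purified bovine intestinal alkaline phosphatase (IAP) enzyme | Input: IAP diluted 1/65,000,000 in the well | Also added: CDP-star chemiluminescent phosphatase substrate, 30 µM final | Dosing: 20 µM single dose | Times: Enzyme reaction for 30 min at room temperature | Detection: Luminescence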
bIAP activator: increases bovine intestinal alkaline phosphatase activity | activation factor at 20 µM | AID 1016 | purified bovine IAP, CDP-star luminescence, 30 min; active compounds read high; fold of DMSO-control signal, blank-subtracted | actives 0.17% (n = 200,000);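 active = activation factor of 2 or more at 20 µM, a signal rise over negative controls twice the positive control's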
mIAP activ: mouse IAP activation. muIAP, CDP-Star luminescence, 30 min; active compounds read high; 1 = vehicle-only enzyme signal, 0 = enzyme-free wells. activation factor at 10 µM. actives 0.24% (n = 330,000). AID 2805;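 active = activation factor of at least 2 at 20 µM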
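Assay system: mouse IAP enzyme; reagent: chemiluminescent substrate CDP-Star; dosing: test compounds delivered from DMSO solution; schedule: 30 min at room temperature; measured by: luminescence from enzymatic CDP-Star hydrolysis; controls: DMSO-only wells and no-enzyme negative control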
mIAP inh: mouse IAP inhibition; purified mouse IAP, CDP-Star luminescence, 30 min; inhibition, % at 10 µM; actives 0.2% (n = 330,000); AID 2806;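 active = inhibition of at least 40% at 10 µM in the primary screen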;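 also: plate controls were DMSO with enzyme for no effect and no enzyme wells for full effect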
hIAP act: human IAP activation | P09923 | purified human IAP, CDP-Star luminescence, 30 min; active compounds read high; 1 = vehicle-only enzyme, 0 = enzyme-free background | activation factor at 10 µM | actives 0.16% (n = 330,000) | AID 2524;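 active = activation factor of the enzyme at least 2-fold when tested at 20 µM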
Target sequence (P09923 whole entry, looked up): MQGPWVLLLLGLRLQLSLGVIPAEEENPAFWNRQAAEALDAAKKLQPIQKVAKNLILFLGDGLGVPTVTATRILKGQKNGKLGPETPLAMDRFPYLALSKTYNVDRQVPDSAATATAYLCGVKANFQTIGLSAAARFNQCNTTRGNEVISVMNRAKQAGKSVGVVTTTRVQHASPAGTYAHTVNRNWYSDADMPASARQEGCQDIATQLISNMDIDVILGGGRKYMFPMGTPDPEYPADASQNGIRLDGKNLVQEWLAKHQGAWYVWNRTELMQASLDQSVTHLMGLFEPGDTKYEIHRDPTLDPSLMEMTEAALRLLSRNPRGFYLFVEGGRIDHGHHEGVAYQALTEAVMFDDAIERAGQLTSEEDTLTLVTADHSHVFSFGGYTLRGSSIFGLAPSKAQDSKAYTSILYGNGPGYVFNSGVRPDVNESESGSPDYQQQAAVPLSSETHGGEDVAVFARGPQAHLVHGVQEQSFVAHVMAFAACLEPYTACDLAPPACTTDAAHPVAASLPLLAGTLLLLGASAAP
hIAP block: blocks human intestinal alkaline phosphatase. P09923. purified IAP, CDP-Star luminescence, 30 min. inhibition, % at 10 µM. actives 0.12% (n = 330,000);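 active = inhibition reaching a set limit with compound at 10 µM in the primary screen, cut at about 35% in these data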;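 also: plate controls were DMSO wells with enzyme for no effect and no-enzyme buffer wells for full effect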
* hit, by the source's call; i = inactive; . = no result shown. This is a sample that favours compounds with a hit; in the whole collection about 0.79% have one here.

SMILES	bIAP inhibitor	bIAP activator	mIAP activ	mIAP inh	hIAP act	hIAP block
Cc1cc(NC(=O)Nc2ccccc2F)ccc1Br	6	0.9	3.1*	-205	1.1	-5
COc1ccc(Cl)cc1NC(=O)CN1CCC(n2nnc3cc(C)ccc32)CC1	-435	5.3*	1.2	-15	0.91	9
Clc1ccc(/C=N/Nc2ncnc3nc[nH]c23)cc1	.	.	1	-1	2.2*	-123
Cc1nnc2ccc(-c3ccc(NS(=O)(=O)c4ccccc4)cc3)nn12	.	.	0.97	3	0.95	5
O=C(Nc1cccc(-c2cccc(F)c2)c1)C1CCN(Cc2ccc(CO)o2)CC1	.	.	2.1*	-107	1	-2
O=C(NCc1ccc2c(c1)OCO2)C1CCN(Cc2cnn(-c3ccccc3)c2-n2cccc2)CC1	-114	2.1*	1.2	-21	1.4	-35
COc1cc(CNc2ccc(CNc3ncn[nH]3)cc2)cc(Cl)c1OCc1ccccc1	5	1	1	-3	1.2	-21
CN1CCN(C(=O)/C=C/c2ccc(C#N)cc2)CC1	.	.	0.96	4	0.94	6
C=CCn1c2ccccc2c2nnc(SCCCn3c(=O)[nH]c4ccccc43)nc21	-99	2*	.	.	.	.
Cc1ccc(/C=N/Nc2ncnc3nc[nH]c23)cc1	.	.	0.88	12	2.2*	-117
CC(=O)Nc1ccc(SCc2csc(C)n2)cc1	.	.	0.93	7	0.85	15
CC1(C)OC(c2ccccc2)=C/C(=C/C=C2C(=O)c3ccccc3C2=O)O1	27	0.7	0.77	23	0.51	49*
Cc1ccc(S(=O)(=O)NCC(=O)N/N=C/c2ccc(Cl)cc2Cl)cc1	3	1	1	-2	0.97	3
O=C(COC(=O)C1=NN(c2ccccc2)C(=O)CC1)Nc1nc(-c2ccc(F)cc2)cs1	.	.	0.94	6	1.1	-10
CC1CCCC(NC(=S)Nc2cccc(S(=O)(=O)N(C)C)c2)C1C (configuration not stated)	4	1	4.9*	-392	1.2	-23
CC(=O)Nc1ccc(S(=O)(=O)NCC(=O)NNC(=O)COc2c(C)cccc2C)cc1	.	.	0.59	41*	1.8	-83
Cc1ccccc1C(=O)NC(CC(C)C)C(=O)OCC(=O)c1c(N)n(C)c(=O)n(C)c1=O (configuration not stated)	-105	2.1*	1	-4	1.1	-7
Cc1ccsc1/C=N\NC(=O)Cn1nnc2ccccc21	14	0.9	1.2	-20	1.1	-14
CS(=O)(=O)c1nc([N+](=O)[O-])nn1CCCc1ccccc1	.	.	0.98	2	0.97	2
O=C(CN(C(=O)Cn1nnc(-c2ccccc2F)n1)c1cccc2c1CCCC2)NCc1ccccc1	-121	2.2*	1.5	-51	1	-2
CC(C)CC(OC(=O)c1nsc(Cl)c1Cl)C(=O)NCC1CCCO1 (configuration not stated)	.	.	1.2	-18	1.1	-10
Cc1ccc(C(=O)Nc2ccncc2)cc1[N+](=O)[O-]	.	.	0.97	3	1.2	-21
C/C(=N/NS(=O)(=O)c1cc(C)ccc1C)c1ccc2c(c1)OCO2	.	.	1	0	1.2	-20
CC1CN(c2nc(Nc3ccccc3F)nc(N)c2[N+](=O)[O-])CC(C)O1 (configuration not stated)	.	.	0.95	5	1.2	-20
Cc1ccc(NC(=O)Cn2ncc(Cl)c(Cl)c2=O)cc1S(=O)(=O)N1CCCCC1	.	.	0.94	6	1.1	-6
SMILES	bIAP inhibitor	bIAP activator	mIAP activ	mIAP inh	hIAP act	hIAP block
Cc1ccc2nc(C3CCN(CC(=O)Nc4ccc5c(c4)OCCO5)CC3)[nH]c2c1	-113	2.1*	1.1	-10	0.89	11
CCC(C)(C)NC(=O)C(c1cccs1)N(C(=O)c1ccn[nH]1)c1ccccc1 (configuration not stated)	-133	2.3*	1	-1	0.95	5
S=C(NCC1CCCCC1)Nc1ccc(Oc2ccccc2)cc1	-18	1.2	3.3*	-226	0.95	5
Cn1nnnc1Sc1ncnc2scc(-c3ccsc3)c12	.	.	1.1	-8	1.3	-26
Cc1ccc(-n2c(C)cc(C3N=C(N)Nc4nc5ccccc5n43)c2C)c(C)c1 (configuration not stated)	i	7*	1.8	-84	1.2	-18
Cc1ccc(C)c(OCCC(=O)Nc2cccc(S(=O)(=O)N3CCCCC3)c2)c1	.	.	2*	-105	1	-2
Cc1ccc(S(=O)(=O)NC(=O)NC(C)c2ccc(F)cc2)cc1 (configuration not stated)	.	.	1	-3	0.97	3
COn1c(-c2ccc(Cl)cc2)nc2ccc(Cl)cc21	8	0.9	0.97	3	1	-2
COc1ccc(OC)c(S(=O)(=O)N2CCC(C(=O)Nc3cccc(C(F)(F)F)c3)CC2)c1	0	1	2.6*	-156	1.1	-11
O=C(NCCCO)c1ccc2nc(-c3ccco3)c(-c3ccco3)nc2c1	-25	1.3	.	.	.	.
Cc1sc2ncn(CC(=O)NC3CCCCC3)c(=O)c2c1C	.	.	0.99	1	0.83	16
C[C@H](CO)N1C[C@H](C)[C@@H](CN(C)C(=O)Nc2ccc3c(c2)OCO3)Oc2ccc(NC(=O)Nc3ccc4c(c3)OCO4)cc2C1=O	.	.	2.4*	-139	1.2	-15
CC(C)[C@H](NS(=O)(=O)c1ccccc1)C(=O)Nc1nccs1	.	.	0.96	4	0.95	4
Cc1ccc(NC(=S)NC(NC(=O)c2ccco2)C(Cl)(Cl)Cl)cc1 (configuration not stated)	1	1	2	-99	1.1	-10
COc1ccc(C(=O)N/C(=C/c2ccco2)C(=O)NC2CCS(=O)(=O)C2)cc1 (configuration not stated)	0	1	1.1	-11	1	-4
C[C@@H]1CN([C@@H](C)CO)C(=O)c2cc(NC(=O)Nc3ccccc3)ccc2O[C@H]1CN(C)C(=O)Nc1cccc2ccccc12	.	.	2.7*	-167	1.1	-12
CCOC(=O)c1ccc(NC(=S)NC(=O)C2CCCC2)cc1	.	.	0.99	0	0.92	8
C#CCOCCOCCOCCNc1nc(N2CCN(C(=O)CCCCCCCCCCNC(=O)[C@H](CCCCN)n3cc(CCCC(=O)O)nn3)CC2)nc(N2CCN(C(=O)CCCCCCCCCCNC(=O)[C@@H]([C@H](C)O)n3cc(C)nn3)CC2)n1	.	.	1.2	-19	1	-5
S=C(Nc1ccc(Oc2ccccc2)cc1)NC1CCCC1	1	1	2.7*	-172	0.98	2
